Experimental findings from ChEMBL document CHEMBL4017520, “Discovery, Structure-Activity Relationship, and Antiparkinsonian Effect of a Potent and Brain-Penetrant Chemical Series of Positive Allosteric Modulators of Metabotropic Glutamate Receptor 4” (J Med Chem, 2017) are described below.

Series [1] has as its target Metabotropic glutamate receptor 2 (Homo sapiens) (UniProt Q14416). As to the kind of experiment: Activity at human mGlu2 receptor expressed in HEK293 cells co-expressing Gi/Gq assessed as effect on EC20/EC80 glutamate-induced intracellular calcium level up to 10 uM preincubated for 10 mins followed by glutamate addition measured for 3 mins by Fluo4-AM dye based fluorescence assay. It counts as functional, cell-based. Put shortly: (§1)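 HEK-293 cells were electroporated with the human mGluR plus a promiscuous or chimeric G protein and cultured 24 h, then serum-starved 3 h. Cells were loaded 1.5 h with 1 μM Fluo4-AM in HBSS/HEPES buffer with probenecid and 0.1% BSA. Compound was added for 10 min, then glutamate at EC20 (PAM) or EC80 (NAM), and fluorescence (ex 485/em 525) was read for 3 min.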
Background: Calcium flux is commonly read through the fluorescence of an indicator in the cells.

Series [2] is filed under the species Rattus norvegicus. As to the kind of experiment: Activity at NMDA glutamate receptor in rat cerebral cortex at 10 uM. The gist of the method: (§2)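 Inhibition of orthosteric ligand binding to NMDA, AMPA and kainate receptors on rat cerebral cortex membranes, tested up to 10 μM.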
Series [3] addresses D(2) dopamine receptor (Homo sapiens) (UniProt P14416). As to the kind of experiment: Antagonist activity at D2L receptor (unknown origin) at 10 uM.
In series [4] the target is Receptor-type tyrosine-protein kinase FLT3 (Homo sapiens) (UniProt P36888). In words: Inhibition of Flt3 (unknown origin) at 10 uM relative to control.
The target of series [5] is Metabotropic glutamate receptor 3 (Homo sapiens) (UniProt Q14832). As to the kind of experiment: Activity at human mGlu3 receptor expressed in HEK293 cells co-expressing Gi/Gq assessed as effect on intracellular calcium level up to 10 uM after 10 mins by Fluo4-AM dye based fluorescence assay. It counts as functional, cell-based. Put shortly:
(§3)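 HEK-293 cells transiently expressing the human mGluR with a promiscuous or chimeric G protein were serum-starved 3 h and loaded 1.5 h with 1 μM Fluo4-AM. Compound alone was added in assay buffer, and calcium fluorescence (ex 485/em 525) was recorded for 10 min as agonist readout.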

For series [6], the species on record is Rattus norvegicus. In words: Activity at AMPA glutamate receptor in rat cerebral cortex at 10 uM. Put shortly:
as §2

For series [7], the target named is Metabotropic glutamate receptor 3 (Homo sapiens) (UniProt Q14832). As to the kind of experiment: Activity at human mGlu3 receptor expressed in HEK293 cells co-expressing Gi/Gq assessed as effect on EC20/EC80 glutamate-induced intracellular calcium level up to 10 uM preincubated for 10 mins followed by glutamate addition measured for 3 mins by Fluo4-AM dye based fluorescence assay. It counts as functional, cell-based. Put shortly: as §1

Series [8] deals with Rattus norvegicus. In words: Protection against 6-OHDA induced parkinsonian motor deficit in Sprague-Dawley rat assessed as increase in slow activity at 30 mg/kg, ip after 28 days post surgery. It counts as functional, organism-based. Put shortly:
(§4)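 Adult male Sprague−Dawley rats with bilateral 6-OHDA striatal lesions given compound 30 mg/kg ip or vehicle at T0; spontaneous locomotor activity (active time, slow activity, rearing) counted in 5-min bins versus pre-surgery vehicle; n = 10.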

Series [9] addresses Metabotropic glutamate receptor 2 (Homo sapiens) (UniProt Q14416). In words: Activity at human mGlu2 receptor expressed in HEK293 cells co-expressing Gi/Gq assessed as effect on intracellular calcium level up to 10 uM after 10 mins by Fluo4-AM dye based fluorescence assay. It counts as functional, cell-based. Put shortly:
as §3

For series [10], the system named is Rattus norvegicus. As to the kind of experiment: Protection against 6-OHDA induced parkinsonian motor deficit in Sprague-Dawley rat assessed as increase in active time at 30 mg/kg, ip after 28 days post surgery. It counts as functional, organism-based. The gist of the method:
as §4

The species entered for a further series is Homo sapiens. As to the kind of experiment: Selectivity ratio of compound effect for positive allosteric modulation of recombinant human mGlu4 receptor to compound effect for activity at human mGlu6 receptor.
Series [11] deals with Rattus norvegicus. In words: Protection against 6-OHDA induced parkinsonian motor deficit in Sprague-Dawley rat assessed as increase in rearing time at 30 mg/kg, ip after 28 days post surgery. It counts as functional, organism-based. The gist of the method:
as §4

Series [12] can be described thus: Ratio of fraction unbound in Sprague-Dawley rat brain at 30 mg/kg, ip after 120 mins to EC50 for rat mGlu4 receptor expressed in HEK293 cells.
Series [13] in a line: AUC (0 to infinity) in C57BL/6 mouse at 2 mg/kg, iv administered as single dose by LC-MS/MS analysis. Further details: dose 2 mg/kg, time infinity, route intravenous. As to conditions: in vivo. It counts as ADME, organism-based.
Series [14] is described as follows: Drug uptake in C57BL/6 mouse brain at 10 mg/kg, po after 30 mins post dose administered as single dose by LC-MS/MS analysis. It counts as ADME, organism-based. As to conditions: read-out: Drug uptake. Put shortly:
(§5)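 Mice given 10 mg/kg orally. Plasma Cmax was determined and brain concentration measured at 30 min postdose. Values are the mean (±SEM) of 2 mice.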

Series [15] is described as follows: Tmax in Sprague-Dawley rat plasma at 10 mg/kg, po administered as single dose by LC-MS/MS analysis. It counts as ADME, organism-based. Put shortly:
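Single-dose plasma PK after ip (10 or 30 mg/kg) or oral (10 mg/kg) dosing in rats, and oral 10 mg/kg dosing in mice. […] Values are mean ±SEM of 3 rats or 2 mice.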

A short description of series [16]: Drug uptake in Sprague-Dawley rat brain at 30 mg/kg, ip after 30 mins post dose administered as single dose by LC-MS/MS analysis. It counts as ADME, organism-based. The note with it: read-out: Drug uptake. Put shortly:
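Rats dosed ip at 10 or 30 mg/kg. Plasma Cmax, Tmax, half-life and AUC0–inf were determined. Brain concentration was measured 30 min postdose, and brain/plasma ratio was taken at 30 min. Values are the mean (±SEM) of 3 rats.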

Series [17] in a line: Ratio of drug level in C57BL/6 mouse brain to plasma at 2 mg/kg, iv administered as single dose measured after 30 mins by LC-MS/MS analysis. It counts as ADME, organism-based. As to conditions: read-out: BPR. Put shortly:
(§6)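 Single iv dose, 1 mg/kg in rat or 2 mg/kg in mouse; plasma PK parameters derived; brain/plasma ratio taken at 1 h postdose (rat) or 30 min postdose (mouse). Mean of 3 rats; 2 mice for mouse Cmax and brain/plasma.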

Series [18] is described as follows: Cmax in C57BL/6 mouse plasma at 10 mg/kg, po administered as single dose by LC-MS/MS analysis. It counts as ADME, organism-based. Details: dose 10 mg/kg, route oral. The gist of the method:
as §5

The nature of series [19]: Plasma clearance in Sprague-Dawley rat at 1 mg/kg, iv administered as single dose by LC-MS/MS analysis. It counts as ADME, organism-based. Put shortly: as §6
Series [20] in a line: Ratio of drug level in Sprague-Dawley rat brain to plasma at 10 mg/kg, po after 30 mins post dose administered as single dose by LC-MS/MS analysis. As to conditions: read-out: BPR. It counts as ADME, organism-based. Put shortly:
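Single dose ip (10 or 30 mg/kg, rat) or oral (10 mg/kg, rat or mouse); plasma Cmax, Tmax, half-life, AUC0−inf derived; brain concentration and brain/plasma ratio at 30 min postdose. Mean of 3 rats or 2 mice.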

Series [21] deals with Brain. In words: Fraction unbound in Sprague-Dawley rat brain at 30 mg/kg, ip after 120 mins. It counts as ADME, organism-based. As to conditions: in vivo, 2 h.
The nature of series [22]: Drug uptake in Sprague-Dawley rat brain at 30 mg/kg, ip after 120 mins. It counts as ADME, organism-based. The note with it: read-out: Drug uptake.
Series [23] deals with Brain. As to the kind of experiment: Fraction unbound in Sprague-Dawley rat brain at 30 mg/kg, ip after 240 mins. It counts as ADME, organism-based. The note with it: in vivo, 4 h.
The test system of the next series is Plasma. As to the kind of experiment: Drug level in Sprague-Dawley rat plasma at 10 mg/kg, po administered as single dose measured at 24 hrs post dose by LC-MS/MS analysis. It counts as ADME, organism-based. As to conditions: in vivo. The gist of the method: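 Rats given a single oral dose of 10 mg/kg. The first plasma sample was taken at 15 min, and sampling continued to 24 h postdose. Brain was sampled at 30 min. Values are the mean (±SEM) of 3 rats.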

The test system of series [24] is Rattus norvegicus. As to the kind of experiment: Toxicity in 6-OHDA induced parkinsonian motor deficit Sprague-Dawley rat model assessed as induction of dyskinesia at 30 mg/kg, ip. It counts as organism-based. As to conditions: in vivo.

In general, inhibition refers to the relative decrease from the control value, in per cent. Read a low inhibition as little suppression. One may read the AUC(0-inf) as the area under the concentration-time curve extrapolated to infinity. Lower therefore signals less exposure. In general, Tmax refers to the time from dosing to the highest level. A word on the Cmax: it is the maximum level reached in the sampled fluid or tissue. For orientation: clearance means the rate of elimination divided by the concentration. A low value points to a low capacity for elimination.

Calls of active or inactive are those of the source. No cut-off for these calls is given here.

Metabotropic glutamate receptor 3 (Homo sapiens), sequence (Q14832 23-879 limits assumed): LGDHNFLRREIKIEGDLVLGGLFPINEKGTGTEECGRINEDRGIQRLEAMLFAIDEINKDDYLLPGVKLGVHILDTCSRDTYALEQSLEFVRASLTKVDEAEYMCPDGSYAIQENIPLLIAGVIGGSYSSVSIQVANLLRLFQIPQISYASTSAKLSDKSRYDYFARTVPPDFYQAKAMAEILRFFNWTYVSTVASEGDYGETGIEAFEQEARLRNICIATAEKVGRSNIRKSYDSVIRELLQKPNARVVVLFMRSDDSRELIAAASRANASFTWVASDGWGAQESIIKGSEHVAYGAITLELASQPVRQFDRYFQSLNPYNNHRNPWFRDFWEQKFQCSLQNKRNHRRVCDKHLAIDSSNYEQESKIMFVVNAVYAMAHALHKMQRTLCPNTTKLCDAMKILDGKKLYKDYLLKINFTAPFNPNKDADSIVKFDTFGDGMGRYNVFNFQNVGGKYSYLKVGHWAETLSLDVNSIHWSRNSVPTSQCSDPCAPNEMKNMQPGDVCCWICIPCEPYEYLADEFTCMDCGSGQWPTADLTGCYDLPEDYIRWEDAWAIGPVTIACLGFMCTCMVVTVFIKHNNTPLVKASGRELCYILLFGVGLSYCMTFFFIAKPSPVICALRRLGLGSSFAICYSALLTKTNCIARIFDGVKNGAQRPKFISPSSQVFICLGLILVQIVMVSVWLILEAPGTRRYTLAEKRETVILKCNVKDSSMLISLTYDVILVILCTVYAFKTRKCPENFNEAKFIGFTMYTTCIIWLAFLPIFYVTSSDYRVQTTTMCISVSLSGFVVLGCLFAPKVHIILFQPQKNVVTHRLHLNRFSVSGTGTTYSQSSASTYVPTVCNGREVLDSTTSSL
Metabotropic glutamate receptor 2 (Homo sapiens), sequence (Q14416 19-872 limits assumed): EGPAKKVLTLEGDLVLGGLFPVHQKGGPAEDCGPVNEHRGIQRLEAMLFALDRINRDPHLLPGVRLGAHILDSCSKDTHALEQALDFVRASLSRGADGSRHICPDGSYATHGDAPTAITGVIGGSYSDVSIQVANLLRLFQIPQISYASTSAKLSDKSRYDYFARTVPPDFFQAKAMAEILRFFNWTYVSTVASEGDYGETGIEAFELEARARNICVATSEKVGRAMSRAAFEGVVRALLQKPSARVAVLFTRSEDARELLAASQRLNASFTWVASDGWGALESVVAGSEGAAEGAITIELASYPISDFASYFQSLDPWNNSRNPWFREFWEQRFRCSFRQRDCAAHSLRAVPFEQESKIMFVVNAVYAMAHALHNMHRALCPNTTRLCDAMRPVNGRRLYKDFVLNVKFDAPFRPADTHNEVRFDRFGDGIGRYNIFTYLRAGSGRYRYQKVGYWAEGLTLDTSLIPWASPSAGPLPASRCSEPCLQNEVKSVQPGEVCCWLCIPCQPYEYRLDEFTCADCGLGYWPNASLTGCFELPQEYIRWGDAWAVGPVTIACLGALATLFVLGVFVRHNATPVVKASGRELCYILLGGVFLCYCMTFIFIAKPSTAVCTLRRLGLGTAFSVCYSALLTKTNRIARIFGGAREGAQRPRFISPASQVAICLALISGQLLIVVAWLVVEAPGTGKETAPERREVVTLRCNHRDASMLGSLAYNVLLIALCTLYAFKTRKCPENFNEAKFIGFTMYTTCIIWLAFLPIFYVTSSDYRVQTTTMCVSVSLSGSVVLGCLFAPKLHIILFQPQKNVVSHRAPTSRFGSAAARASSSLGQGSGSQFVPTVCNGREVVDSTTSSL
Receptor-type tyrosine-protein kinase FLT3 (Homo sapiens), sequence (P36888 whole entry): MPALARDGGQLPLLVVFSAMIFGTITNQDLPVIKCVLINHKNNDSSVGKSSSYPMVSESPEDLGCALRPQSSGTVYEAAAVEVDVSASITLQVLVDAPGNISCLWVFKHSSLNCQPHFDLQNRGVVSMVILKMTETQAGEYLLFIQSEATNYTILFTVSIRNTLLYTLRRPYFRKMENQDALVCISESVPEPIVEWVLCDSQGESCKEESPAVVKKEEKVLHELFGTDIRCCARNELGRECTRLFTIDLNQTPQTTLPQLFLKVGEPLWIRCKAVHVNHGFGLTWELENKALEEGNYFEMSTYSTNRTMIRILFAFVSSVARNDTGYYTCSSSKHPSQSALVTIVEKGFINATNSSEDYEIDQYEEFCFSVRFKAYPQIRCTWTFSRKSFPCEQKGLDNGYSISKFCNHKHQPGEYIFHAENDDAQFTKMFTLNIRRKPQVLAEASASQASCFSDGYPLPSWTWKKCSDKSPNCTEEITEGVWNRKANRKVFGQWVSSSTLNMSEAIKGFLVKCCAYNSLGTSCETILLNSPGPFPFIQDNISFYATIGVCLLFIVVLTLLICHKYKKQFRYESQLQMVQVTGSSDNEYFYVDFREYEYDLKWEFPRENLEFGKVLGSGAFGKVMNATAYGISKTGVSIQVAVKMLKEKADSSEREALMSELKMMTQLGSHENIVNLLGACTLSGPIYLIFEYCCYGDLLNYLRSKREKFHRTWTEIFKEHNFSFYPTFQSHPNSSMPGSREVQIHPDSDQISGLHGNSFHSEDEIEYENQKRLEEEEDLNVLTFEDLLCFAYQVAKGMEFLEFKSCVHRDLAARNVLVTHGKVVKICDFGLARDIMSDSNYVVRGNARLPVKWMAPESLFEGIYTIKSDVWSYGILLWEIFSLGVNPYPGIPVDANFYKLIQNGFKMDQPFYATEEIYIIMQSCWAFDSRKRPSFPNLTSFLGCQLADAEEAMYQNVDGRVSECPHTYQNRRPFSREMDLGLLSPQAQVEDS
D(2) dopamine receptor (Homo sapiens), sequence (P14416 whole entry): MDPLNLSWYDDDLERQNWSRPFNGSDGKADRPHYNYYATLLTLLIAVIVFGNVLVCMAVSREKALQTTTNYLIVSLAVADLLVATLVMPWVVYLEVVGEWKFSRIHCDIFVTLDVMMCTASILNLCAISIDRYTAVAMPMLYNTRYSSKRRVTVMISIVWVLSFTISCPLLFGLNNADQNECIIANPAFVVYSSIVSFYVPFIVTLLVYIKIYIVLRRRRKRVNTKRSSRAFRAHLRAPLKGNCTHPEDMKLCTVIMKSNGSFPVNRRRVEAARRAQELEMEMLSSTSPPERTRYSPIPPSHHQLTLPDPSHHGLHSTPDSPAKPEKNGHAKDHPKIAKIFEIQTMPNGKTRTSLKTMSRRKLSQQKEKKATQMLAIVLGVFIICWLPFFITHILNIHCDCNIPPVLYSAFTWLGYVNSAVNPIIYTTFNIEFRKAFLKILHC

`O/N=c1\cc(-c2cc3cccn3cn2)oc2ccc(OCCN3CCOCC3)cc12` [listing 1 of 2 here]: the result (in series [1]; in the series filed under Rattus norvegicus [2]; in [3]; in series [5]; in the series listed under Rattus norvegicus [6]; in series [7]) was inactive. For the same compound, the outcome in [9] was inactive. In [4], this compound had an inhibition of 64%. For the same compound, the result with Rattus norvegicus [8], in the series on Rattus norvegicus [10] and in the series with Rattus norvegicus [11] was Active. The Selectivity ratio in the series filed under Homo sapiens was 13.
On to `O/N=c1\cc(-c2cc3cccn3cn2)oc2ccc(OCCN3CCOCC3)cc12` [listing 2 of 2 here], for which the Ratio in [12] is 1.1. The AUC(0-inf) in series [13] is 269 ng·h/mL. Further, the concentration at 0.5 h in [14] was 390 ng/g; in series [16], 22800 ng/g. The Tmax in series [15] was 20 min. The figures for the Kp at 0.5 h in [17] and in series [20] were 3.6 and 2.3, respectively. The compound further returned a Cmax in series [18] of 229 ng/mL. In series [19], this compound returned a clearance of 113 mL/min/kg. The “Drug uptake(free)” value amounted to 13 ng/g in the series with Brain [21] and 2 ng/g with Brain [23]. For the same compound, the concentration at 2 h in series [22] stood at 1740 ng/g. For the same compound, in the series on Plasma, the Drug uptake lay in the range of 2 to 10%. For the same compound, in the series on Rattus norvegicus [24], the Activity result is given as “Non-Toxic”.
